This is an account of results in paper PMC11523056 (RSC Advances, 2024).

Ends that are not written are not given here. Peptide text beside a SMILES is read from it.

One data set has as its system murine primary neurons. The class given is cell-based, mouse. The following applies: all concentrations tested (1, 5 & 10 μM), 60 min, 37 °C, live-cell confocal microscopy. The method in brief: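 Mature murine primary neurons were incubated for 60 min in neurobasal medium with TAMRA-labelled peptide at 1, 5 or 10 μM, washed, and imaged live by confocal microscopy in an incubation chamber. The read-out was average fluorescence intensity per cell. Neurons showing homogeneous cytoplasmic plus nucleolar fluorescence were scored as transduced. Data are mean ± standard deviation, with equal n per group.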

For data set [1] the following is noted: particularly upon co-treatment with Alteplase; cited from earlier work.
Data set [2] has as its system acute ischaemic stroke patients. Conditions: ESCAPE-NA1, acute ischaemic stroke; cited from earlier work.

As to `CC[C@H](C)[C@H](NC(=O)[C@H](CO)NC(=O)[C@H](CO)NC(=O)[C@H](CC(C)C)NC(=O)[C@H](CCCCN)NC(=O)c1ccc2c(c1)C(=O)OC21c2ccc(N(C)C)cc2Oc2cc(N(C)C)ccc21)C(=O)N[C@@H](CCC(=O)O)C(=O)N[C@@H](CO)C(=O)N[C@@H](CC(=O)O)C(=O)N[C@H](C(=O)O)C(C)C` [TAMRA-NR2B9c] (HELM PEPTIDE1{[CN(C)c1ccc2c(c1)Oc1cc(N(C)C)ccc1C21OC(=O)c2cc(C(=O)[*:2])ccc21].K.L.S.S.I.E.S.D.V}$$$$V2.0), the “uptake by mean fluorescence intensity per cell (comparison in words)” value in the data set with murine primary neurons is “much lower than for any other peptide construct tested”.
Still for that read-out and setting: as for YGRKKRRQRRR [TAMRA-Tat], the entry is “dose response is minimal”.
As for “YGRKKRRQRRRKLSSIESDV [Tat-NR2B9c, nerinetide]”, the “degradation in human plasma (in words)” value in data set [1] is reported as “rapid degradation”. The “safety in clinical trial” value in data set [2] is “good safety profile”.
